Test results published in PMC10798254 (Indian Journal of Nuclear Medicine : IJNM : The Official …, 2023).

Assays:
[1] = tested on: Serum TSH; assay: Levothyroxine dose for TSH suppression in thyroid cancer; type: in vivo, Indian thyroid cancer patients
In short: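 Follow-up visits of treated thyroid cancer outpatients were evaluated prospectively, recording age, sex, weight, initial ATA risk category, serum TSH and prescribed levothyroxine. Visits with suppressed TSH were selected and dose per kg body weight calculated. Mean, median, range and lowest dose/kg were derived.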

[2] = tested on: Serum TSH; settings: ref the guidelines; cited from earlier work

N[C@@H](Cc1cc(I)c(Oc2cc(I)c(O)c(I)c2)c(I)c1)C(=O)O [Levothyroxine]
patients receiving more than 2ug/kg in excess TSH suppression ([1]; 14 patients, TSH 0.01-0.09 mIU/L): 44%
patients with suppressed TSH values with less than 2ug/kg dose ([1]; 16 patients): 50%
mean suppressive dose ([1]; 36 patients, 90 follow-ups with suppressed TSH, SD 0.49): 2.21 ug/kg body weight
maximum dose ([1]; in vivo): 3.33 µg/kg
minimum dose required to keep the patient in suppression ([1]; in vivo): 1.29 µg/kg
dose required for long-term TSH suppression [2]: 2.2-2.7 ug/kg body weight
